From PubChem BioAssay
Lipid droplet: modulators of hepatic lipid droplet formation. AML12 mouse hepatocytes, oleate lipid droplets, BODIPY imaging. inhibition, % at 6.5 µM. 240,000 tested, 0.4% active;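 active = lipid droplet intensity inhibited by at least 50%, with more than 500 cells counted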
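System: AML12 hepatocytes (mouse). Probe or stimulus: oleic acid at 100 µM to induce lipid droplet formation. Times: overnight treatment with compound plus oleate. Detection: Image-based BODIPY and DAPI two-channel analysis. Evaluation: percent inhibition of filter-corrected integrated lipid droplet intensity per well.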
SR-BI uptake up: SR-BI HDL lipid transfer activation; activation, % at 12.5 µM; CHO ldlA[mSR-BI] cells, DiI-HDL uptake fluorescence, 3 h; 100 = double the neutral-control signal; 320,000 tested, 0.096% active; AID 504775;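 active = mean replicate activation of at least 60% and every replicate at or above 60%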;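 note: 0% = median plate neutral-control signal and 100% = twice that signal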
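material = CHO ldlA[mSR-BI] cells | medium = Ham's F12 with 0.5% BSA, HEPES 25 mM, pH 7.4 | reagent = fluorescent DiI-HDL, 10 µg/mL final | compound dosing = single-point compound dose | incubation = 3 h, 37 °C | measured by = bottom-read fluorescence, 550/595 nm | measure = HDL uptake via cellular fluorescence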
Yeast superoxide: lowers age-related superoxide in aged yeast cells. S. cerevisiae aged cells, superoxide DHE fluorescence; hits give low values. AID 2690. 330,000 tested, 0.18% active. superoxide response (% of plate mean), % at 10 µM;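 active = superoxide response under a set limit, about three screen SD below normal, cut at about 65% in these data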;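 note: yeast aged for seven days with compound at 30 °C before DHE staining; 100% = average MFI of all compound-treated wells on the plate with controls excluded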
SMARCA2 act: SMARCA2 function activation, primary screen; activation, % at 9.1 µM; AID 652017; MG213 cells, MMTV-luciferase reporter, dexamethasone, overnight; 370,000 tested, 1% active; in the data active = activation above about 7.8%;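 note: 0% = vehicle wells and 100% = reference activator wells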
AHR act: activates the human aryl hydrocarbon receptor. P35869. AHR-responsive luciferase reporter cells, luminescence. activation, % at 5 µM. 320,000 tested, 2.5% active; in the data active = activation above about 47%;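 note: 0% = vehicle wells and 100% = reference agonist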
Target sequence (P35869 whole entry, looked up): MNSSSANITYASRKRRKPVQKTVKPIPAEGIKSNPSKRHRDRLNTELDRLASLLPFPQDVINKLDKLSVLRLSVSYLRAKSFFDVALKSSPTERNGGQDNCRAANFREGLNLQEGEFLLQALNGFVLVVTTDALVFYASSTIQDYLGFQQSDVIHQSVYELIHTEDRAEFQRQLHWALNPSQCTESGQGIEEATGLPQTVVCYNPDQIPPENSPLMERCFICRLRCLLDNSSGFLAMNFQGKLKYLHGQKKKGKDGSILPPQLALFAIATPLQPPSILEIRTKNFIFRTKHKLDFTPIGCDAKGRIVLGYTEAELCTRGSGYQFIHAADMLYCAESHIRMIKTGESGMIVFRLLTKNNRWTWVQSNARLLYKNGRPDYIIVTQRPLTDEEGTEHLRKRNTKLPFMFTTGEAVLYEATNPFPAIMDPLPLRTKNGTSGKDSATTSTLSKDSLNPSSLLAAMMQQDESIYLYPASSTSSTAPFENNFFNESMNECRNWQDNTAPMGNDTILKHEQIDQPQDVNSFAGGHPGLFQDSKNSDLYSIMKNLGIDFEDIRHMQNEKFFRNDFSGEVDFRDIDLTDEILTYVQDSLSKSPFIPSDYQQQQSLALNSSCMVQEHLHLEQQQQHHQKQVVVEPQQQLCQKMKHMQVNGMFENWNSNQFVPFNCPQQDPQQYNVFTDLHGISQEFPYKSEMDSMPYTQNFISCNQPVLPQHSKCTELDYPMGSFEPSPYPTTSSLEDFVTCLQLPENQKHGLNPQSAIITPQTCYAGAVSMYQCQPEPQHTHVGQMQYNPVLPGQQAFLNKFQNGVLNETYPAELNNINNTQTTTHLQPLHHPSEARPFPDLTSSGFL
SR-BI HDL uptake: inhibitors of mouse SR-BI mediated HDL lipid uptake; inhibition, % at 12.5 µM; 320,000 tested, 0.96% active; Q61009; ldlA[mSR-BI] CHO cells, DiI-HDL uptake fluorescence, 3 h;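 active = mean replicate inhibition of at least 70% and a set share of replicates each scoring 70 or more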;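 note: 0% = median of neutral control wells and 100% = median of positive control wells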
Starred values were filed as active, the others as inactive. Shown are actives, neighbours in structure and some others; about 4.3% of the full set was active somewhere.

`C=CCn1c(=NC(=O)C2CC2)sc2cc(NC(C)=O)ccc21` gave SR-BI uptake up -31, Yeast superoxide 98, SMARCA2 act -1, AHR act 62* and SR-BI HDL uptake 31.
COc1ccccc1C=CC(=O)C=Cc1ccccc1OC was read as SR-BI uptake up -27, SMARCA2 act 2 and SR-BI HDL uptake 27.
For COc1ccc(-n2c(COc3ccccc3)nnc2SCC(=O)Nc2ccccc2-c2ccccc2)cc1 the results were SMARCA2 act -5.
Screening Cc1ccc(NC(=O)c2ccc(Cn3cc(Br)cn3)o2)cc1 returned Lipid droplet -6, SR-BI uptake up -4, Yeast superoxide 104, SMARCA2 act 1, AHR act 60* and SR-BI HDL uptake 4.
Screening O=C(N/N=C/c1cc(Br)ccc1O)C(=O)Nc1ccccc1OC(F)(F)C(F)F returned SR-BI uptake up -129, Yeast superoxide 88, SMARCA2 act -3, AHR act 0 and SR-BI HDL uptake 129*.
`COC(=O)[C@H](C)N(CCc1cn(Cc2ccccc2)nn1)S(=O)(=O)c1ccccc1Br` gave SMARCA2 act -4.
`Cc1c(NS(=O)(=O)c2cc(C(=O)NCc3cccnc3)cc(Cl)c2Cl)c(=O)n(-c2ccccc2)n1C` gave SR-BI uptake up 22, Yeast superoxide 93, SMARCA2 act -2, AHR act 60* and SR-BI HDL uptake -22.
For O=C(Nc1cccc2nsnc12)c1ccc(-c2cccc(Cl)c2)o1 the results were SR-BI uptake up -6, Yeast superoxide 103, SMARCA2 act 1, AHR act 52* and SR-BI HDL uptake 6.
For COc1ccc(CCNC(=O)CC2Nc3ccccc3NC2=O)cc1 (configuration not stated) the results were SR-BI uptake up -35, Yeast superoxide 96, SMARCA2 act 1, AHR act 29 and SR-BI HDL uptake 35.
`Cc1c(C(=O)O)oc2c(F)cccc12` gave Lipid droplet -6, SR-BI uptake up 6, Yeast superoxide 94, SMARCA2 act 3, AHR act 0 and SR-BI HDL uptake -6.
Screening COc1ccc(NC(=O)c2cc(C)cc(C)c2)cc1[N+](=O)[O-] returned Lipid droplet 1, SR-BI uptake up -80, Yeast superoxide 101, SMARCA2 act -4, AHR act 39 and SR-BI HDL uptake 80*.
For CCOC(=O)c1[nH]c2ccccc2c1NC(=S)Nc1cccc(C)c1C the results were Lipid droplet -8, SR-BI uptake up -36, Yeast superoxide 133, SMARCA2 act -1, AHR act 56* and SR-BI HDL uptake 36.
For CC(=O)Nc1nc(-c2ccc3c(c2)CCN3C(=O)C2CC2)c(C)s1 the results were Lipid droplet 10, SR-BI uptake up -95, Yeast superoxide 99, SMARCA2 act -5, AHR act -2 and SR-BI HDL uptake 95*.
For Oc1ccc(Cl)cc1CNc1cnc2ccccc2c1 the results were Lipid droplet 7, SR-BI uptake up -17, Yeast superoxide 94, SMARCA2 act 0, AHR act 3 and SR-BI HDL uptake 17.
`Cc1[nH]n(C(N)=S)c(=O)c1N=Nc1cc(C(F)(F)F)ccc1Cl` gave Lipid droplet 8, SR-BI uptake up -28, Yeast superoxide 111, SMARCA2 act -3, AHR act 3 and SR-BI HDL uptake 28.
Screening O=C(C1CCN(c2nnc(-n3cccc3)s2)CC1)N1CCN(c2cccc(C(F)(F)F)c2)CC1 returned SR-BI uptake up -72, Yeast superoxide 96, SMARCA2 act -3, AHR act 0 and SR-BI HDL uptake 72*.
Screening COc1ccc(Cn2cc(COC(=O)NCCc3c[nH]c4ccccc34)nn2)cc1 returned SMARCA2 act -2.
For COc1cc(/C=C2\NC(=S)N(C)C2=O)ccc1OCc1cccc(F)c1 the results were Lipid droplet -2, SR-BI uptake up -46, Yeast superoxide 117, SMARCA2 act -2, AHR act 5 and SR-BI HDL uptake 46.
`COc1ccccc1S(=O)(=O)N(C)C[C@H]1Oc2cc(Br)ccc2S(=O)(=O)N([C@H](C)CO)C[C@H]1C` gave SMARCA2 act 1.
